Results collected from several papers.
Lines come from different studies, so protocols differ.
Target: Interleukin-1 receptor-associated kinase 1 (IRAK1, Homo sapiens, UniProt P51617)

SMILES	read-out	method	concentration	remaining binding [%]
O=C(c1ccc(Nc2ncc(Cl)c(-c3ccc(Cl)s3)n2)cc1)N1CCC(N2CCCC2)CC1	binding	competition with immobilised ligand	1 µM	0.05
C[C@H]1CCN(c2nccc(-c3cnn4ncccc34)n2)C1	binding	–	1 µM	100
O=S(=O)(NC1CCC(c2cc(F)ccc2F)(S(=O)(=O)c2ccc(Cl)cc2)CC1)C(F)(F)F (stereo not drawn)	cell-free assay	competition with immobilised ligand	1 µM	93
O=C(c1ccc(Nc2nccc(-c3cc4ccccc4s3)n2)cc1)N1CCC(N2CCCC2)CC1	binding	competition with immobilised ligand	1 µM	3.2
COc1ncc2cc3ccccc3nc2c1C#N	cell-free assay	competition with immobilised ligand	5 µM	92
N[C@H]1CCN(c2nccc(-c3cnn4ncccc34)n2)C1	binding	–	1 µM	90
O=C(Nc1c[nH]nc1C(=O)NC1CCNCC1)c1cc(F)cc(F)c1	binding	competition with immobilised ligand	1 µM	95
CN(C)c1ncc(F)c(-c2cnn3ncccc23)n1	binding	–	1 µM	66
CNC(=O)[C@@H]1CC[C@@H](n2c(-c3ccc4cnccc4c3)nc3ccc(C(=O)NCc4cccc(C(N)=O)c4)cc32)C1	binding	competition with immobilised ligand	1 µM	100
C=CC(=O)N1CCC(C(=O)NCC(=O)N2CCN(c3nc(-c4cnc(N)nc4C(F)F)nc(N4CCOCC4)n3)CC2)CC1	binding	competition with immobilised ligand	1 µM	100
CC1CCCN1c1nccc(-c2cnn3ncccc23)n1 (stereo not drawn)	binding	–	1 µM	85
COc1ccc2cc(OCC3(C(=O)O)CN(C(=O)c4ccc(F)cc4)C3)ccc2c1	cell-free assay	competition with immobilised ligand	1 µM	100
O=C(NCCCN1CCOCC1)c1ccc(Nc2ncc(Cl)c(-c3ccc(Cl)s3)n2)cc1	binding	competition with immobilised ligand	1 µM	0.15
C[C@@]1(Cc2ccc(C#N)cc2)C(=O)N(c2cc(Cl)cc(Cl)c2)c2ncc(C(=O)NC3(c4nc(C5CCC5)no4)CC3)n21	cell-free assay	competition with immobilised ligand	1 µM	100
CCN1CCN(Cc2ccc(C(=O)Nc3ccc(C)c(Oc4ccc5c(c4)CC(=O)N5)c3)cc2C(F)(F)F)CC1	binding	competition with immobilised ligand	1 µM	100
CCS(=O)(=O)c1cc2cc(C[C@](O)(CC(C)(C)c3ccc(F)cc3C(N)=O)C(F)(F)F)[nH]c2cn1	cell-free assay	competition with immobilised ligand	1 µM	99
CN(CCCC(F)(F)F)c1nccc(-c2cnn3ncccc23)n1	binding	–	1 µM	100
Cc1c(NC(=O)c2cc(C(N)=O)nc3cc(F)ccc23)c(C(F)(F)F)nn1Cc1ccc(C#N)cc1	cell-free assay	competition with immobilised ligand	1 µM	70
CN(c1nccc(-c2cnn3ncccc23)n1)C1CC1	binding	–	1 µM	100
FC(F)(F)Oc1cccc(-c2cnc3ccc(-c4ccncc4)nn23)c1	cell-free assay	competition with immobilised ligand	5 µM	10
CN(c1ccnc(CNc2nc(Nc3ccc4c(c3)CC(=O)N4)ncc2C(F)(F)F)n1)S(C)(=O)=O	cell-free assay	competition with immobilised ligand	1 µM	13
